Experimental findings from ChEMBL document CHEMBL3608285, “Citrifelins A and B, Citrinin Adducts with a Tetracyclic Framework from Cocultures of Marine-Derived Isolates of Penicillium citrinum and Beauveria felina” (2015) are described below.

SMILES strings stand for the structures. Converted amounts (≈) assume the structure as drawn. The source made the active and inactive calls. The calls are words filed in the database; no cut-off is given here. Numbered stars: 1 amine (or outer) side, 2 acyl side, 3 side chain; on linkers, the order of the positions; unused ones are H or OH. Square brackets hold non-standard residues; d marks the D form. Peptide text beside a SMILES is read from it. X1 = C[C@H]1CCN([*:1])[C@@H]1C(=O)[*:2]; dLac(3-vinyl) = C=CC[C@@H](O)C(=O)O; NMeF = CN[C@@H](Cc1ccccc1)C(=O)O; Hica(2S) = CC(C)C[C@H](O)C(=O)O; NMeV = CN[C@H](C(=O)O)C(C)C; NMeA = CN[C@@H](C)C(=O)O; βAla = NCCC(=O)O

The subject of experiment [1] is Vibrio parahaemolyticus. The experiment is described as follows: Antimicrobial activity against Vibrio parahaemolyticus by well diffusion method. The format is functional, organism-based. In short, it runs like this:
(§1)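 Agar well diffusion assay against the bacterial test strain; chloromycetin run alongside as positive control. Method follows a cited earlier protocol.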
In general terms: Agar diffusion results depend on both activity and mobility in agar.

Experiment [2] has as its system Vibrio alginolyticus. The experiment is described as follows: Antimicrobial activity against Vibrio alginolyticus by well diffusion method. The format is functional. The procedure, abridged: as §1
Experiment [3] concerns Vibrio harveyi. Description: Antimicrobial activity against Vibrio harveyi by well diffusion method. The format is functional, organism-based. The procedure, abridged: as §1
Experiment [4] has as its system Edwardsiella tarda. Description: Antimicrobial activity against Edwardsiella tarda by well diffusion method. The format is functional, organism-based. The procedure, abridged:
as §1

Experiment [5] has as its system Aeromonas hydrophila. Description: Antimicrobial activity against Aeromonas hydrophila by well diffusion method. The format is functional, organism-based. The procedure, abridged: as §1
The test system of experiment [6] is Vibrio anguillarum. Description: Antimicrobial activity against Vibrio anguillarum by well diffusion method. The format is functional, organism-based. In short, it runs like this:
as §1

In experiment [7] the test system is Staphylococcus aureus. Description: Antimicrobial activity against Staphylococcus aureus by well diffusion method. The format is functional.
The subject of experiment [8] is Escherichia coli. Description: Antimicrobial activity against Escherichia coli by well diffusion method. The format is functional.

A word on the MIC: it is the lowest concentration found to suppress growth. With `Cc1c2c(c3oc4cc(=O)c(C)c5c-4c(c3c1O)O[C@H](C)[C@H]5C)O[C@H](C)[C@H]2C`, the MIC entry in experiment [1], in experiment [2], in experiment [3], in experiment [4], in experiment [5] and in experiment [6] was “inactive” each time.
Take `Cc1c(O)cc2c3c1[C@H](C)[C@@H](C)O[C@@H]3C[C@H](c1ccc(O)cc1)O2`: the MIC result in experiment [1], in experiment [3], in experiment [4], in experiment [5] and in experiment [6] was “inactive” throughout. The results for the MIC in experiment [2], in experiment [7] and in experiment [8] were 16 µg/mL (≈ 49 µM), 8 µg/mL (≈ 24.5 µM) and 8 µg/mL (≈ 24.5 µM), respectively.
Regarding `C=CC[C@H]1OC(=O)CCNC(=O)[C@H](C)N(C)C(=O)[C@H](C(C)C)N(C)C(=O)[C@H]([C@@H](C)CC)NC(=O)[C@@H]2CCCN2C1=O` (cyclo([dLac(3-vinyl)]PI[NMeV][NMeA][βAla])), the MIC entry in experiment [1], in experiment [2], in experiment [3], in experiment [4], in experiment [5] and in experiment [6] was “inactive” throughout.
Take `C=CC[C@H]1OC(=O)CCNC(=O)[C@H](C)N(C)C(=O)[C@H](C(C)C)N(C)C(=O)[C@H]([C@@H](C)CC)NC(=O)[C@@H]2[C@@H](C)CCN2C1=O` (cyclo(I[NMeV][NMeA][βAla][dLac(3-vinyl)][X1])): the MIC entry in experiment [1], in experiment [2], in experiment [3], in experiment [4], in experiment [5] and in experiment [6] was “inactive” throughout.
As to `CC(C)C[C@@H]1OC(=O)CCNC(=O)[C@H](Cc2ccccc2)N(C)C(=O)[C@H](C(C)C)N(C)C(=O)[C@H](Cc2ccccc2)NC(=O)[C@@H]2[C@@H](C)CCN2C1=O` (cyclo(F[NMeV][NMeF][βAla][Hica(2S)][X1])), the MIC entry in experiment [1], in experiment [2], in experiment [3], in experiment [4], in experiment [5] and in experiment [6] was “inactive” each time.
For the compound `CC(C)C[C@@H]1OC(=O)CCNC(=O)[C@H](Cc2ccccc2)N(C)C(=O)[C@H](C(C)C)N(C)C(=O)[C@H](Cc2ccccc2)NC(=O)[C@@H]2CCCN2C1=O` (cyclo(F[NMeV][NMeF][βAla][Hica(2S)]P)), the MIC result in experiment [1], in experiment [2], in experiment [3], in experiment [4], in experiment [5] and in experiment [6] was “inactive” in each case.
With `COc1cc([C@H]2C[C@H]3O[C@H](C)[C@@H](C)c4c(C)c(O)cc(c43)O2)ccc1O`, the MIC entry in experiment [1], in experiment [3], in experiment [4], in experiment [5] and in experiment [6] was “inactive” throughout. The MIC in experiment [2] amounted to 16 µg/mL (≈ 44.9 µM); in experiment [7], 4 µg/mL (≈ 11.2 µM); in experiment [8] it was 2 µg/mL (≈ 5.61 µM).
With `Cc1c(O)cc(O)c2c1[C@H](C)[C@@H](C)OC2=O`, the MIC entry in experiment [1], in experiment [3], in experiment [4], in experiment [5] and in experiment [6] was “inactive” in each case. This compound also yielded an MIC in experiment [2] of 8 µg/mL (≈ 36 µM).
As for `Cc1c(O)c(C(=O)O)c(O)c2c1[C@H](C)[C@@H](C)OC2=O`, the MIC result in experiment [1], in experiment [2], in experiment [3], in experiment [4], in experiment [5] and in experiment [6] was “inactive” each time.
